Reference: ChEMBL document CHEMBL1275486, “Kinetic characterization of VIM-7, a divergent member of the VIM metallo-beta-lactamase family” (Antimicrob Agents Chemother, 2008)

Experiments:
Conditions in all cases: 07-406
[1] = system: O=C(Cc1cccs1)N[C@@H]1C(=O)N2C(C(=O)O)=C(/C=C/c3ccc([N+](=O)[O-])cc3[N+](=O)[O-])CS[C@H]12; assay: (§1) Activity of Pseudomonas aeruginosa beta-lactamase VIM-7 by spectrophotometry
Method in brief: (§2)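 Recombinant enzyme was expressed in E. coli BL21(DE3) from pET-26b and purified from the periplasm to >99%, with concentration taken from A280. Hydrolysis was followed spectrophotometrically at 25°C in 50 mM sodium cacodylate pH 7.0 with 100 μM ZnCl2 and 0.1 mg/ml BSA. Km and kcat came from initial velocity versus substrate concentration. Some Km values were taken as competitive Ki against nitrocefin reporter.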

[2] = system: CC(=O)OCC1=C(C(=O)O)N2C(=O)[C@@H](NC(=O)Cc3cccs3)[C@H]2SC1; assay: as §1; method in brief: as §2
[3] = system: C[C@@H](O)[C@H]1C(=O)N2C(C(=O)O)=C(S[C@@H]3CN[C@H](C(=O)N(C)C)C3)[C@H](C)[C@H]12; assay: as §1; method in brief: as §2
[4] = system: CC1(C)S[C@@H]2[C@H](NC(=O)[C@H](N)c3ccccc3)C(=O)N2[C@H]1C(=O)O; assay: as §1; method in brief: as §2
[5] = system: CC(C)(O/N=C(\C(=O)N[C@@H]1C(=O)N2C(C(=O)[O-])=C(C[n+]3ccccc3)CS[C@H]12)c1csc(N)n1)C(=O)O; assay: as §1; method in brief: as §2
[6] = system: C[C@@H](O)[C@H]1C(=O)N2C(C(=O)O)=C(S[C@@H]3CN[C@H](C(=O)Nc4cccc(C(=O)O)c4)C3)[C@H](C)[C@H]12; assay: as §1; method in brief: as §2
[7] = system: CC1(C)[C@H](C(=O)O)N2C(=O)C[C@H]2S1(=O)=O; assay: as §1; method in brief: as §2
[8] = system: CO/N=C(\C(=O)N[C@@H]1C(=O)N2C(C(=O)O)=C(COC(C)=O)CS[C@H]12)c1csc(N)n1; assay: as §1; method in brief: as §2
[9] = system: CCN1CCN(C(=O)N[C@@H](C(=O)N[C@@H]2C(=O)N3[C@@H]2SC(C)(C)[C@@H]3C(=O)O)c2ccccc2)C(=O)C1=O; assay: as §1; method in brief: as §2
[10] = system: C[C@@H](O)[C@H]1C(=O)N2C(C(=O)O)=C(SCCNC=N)C[C@H]12; assay: as §1; method in brief: as §2
[11] = system: CO[C@@]1(NC(=O)C(C(=O)O)c2ccc(O)cc2)C(=O)N2C(C(=O)O)=C(CSc3nnnn3C)CO[C@@H]21; assay: as §1; method in brief: as §2
[12] = system: Cc1onc(-c2ccccc2Cl)c1C(=O)N[C@@H]1C(=O)N2[C@@H]1SC(C)(C)[C@@H]2C(=O)O; assay: as §1; method in brief: as §2
[13] = system: O=C(Cc1cccs1)N[C@@H]1C(=O)N2C(C(=O)[O-])=C(C[n+]3ccccc3)CS[C@H]12; assay: as §1; method in brief: as §2
[14] = system: CO[C@@]1(NC(=O)Cc2cccs2)C(=O)N2C(C(=O)O)=C(COC(N)=O)CS[C@@H]21; assay: as §1; method in brief: as §2
[15] = system: CO/N=C(\C(=O)N[C@@H]1C(=O)N2C(C(=O)[O-])=C(C[N+]3(C)CCCC3)CS[C@H]12)c1csc(N)n1; assay: as §1; method in brief: as §2
[16] = system: CC1(C)S[C@@H]2[C@H](NC(=O)Cc3ccccc3)C(=O)N2[C@H]1C(=O)O; assay: as §1; method in brief: as §2
[17] = system: CC1(C)S[C@@H]2[C@H](NC(=O)C(C(=O)O)c3ccccc3)C(=O)N2[C@H]1C(=O)O; assay: as §1; method in brief: as §2
[18] = system: CO/N=C(\C(=O)N[C@@H]1C(=O)N2C(C(=O)O)=C(COC(N)=O)CS[C@H]12)c1ccco1; assay: as §1; method in brief: as §2
[19] = system: C[C@]1(Cn2ccnn2)[C@H](C(=O)O)N2C(=O)C[C@H]2S1(=O)=O; assay: as §1; method in brief: as §2
[20] = system: C[C@H]1[C@H](NC(=O)/C(=N\OC(C)(C)C(=O)O)c2csc(N)n2)C(=O)N1S(=O)(=O)O; assay: as §1; method in brief: as §2
[21] = system: CC1(C)S[C@@H]2[C@H](NC(=O)[C@H](NC(=O)N3CCNC3=O)c3ccccc3)C(=O)N2[C@H]1C(=O)O; assay: as §1; method in brief: as §2
[22] = system: O=C(O)[C@H]1/C(=C/CO)O[C@@H]2CC(=O)N21; assay: as §1; method in brief: as §2
[23] = system: O=C(Cc1cccs1)N[C@@H]1C(=O)N2C(C(=O)O)=C(/C=C/c3ccc([N+](=O)[O-])cc3[N+](=O)[O-])CS[C@H]12; assay: (§3) Ratio of Kcat to Km for Pseudomonas aeruginosa beta-lactamase VIM-7 by spectrophotometry; method in brief: as §2
[24] = system: CC(=O)OCC1=C(C(=O)O)N2C(=O)[C@@H](NC(=O)Cc3cccs3)[C@H]2SC1; assay: as §3; method in brief: as §2
[25] = system: C[C@@H](O)[C@H]1C(=O)N2C(C(=O)O)=C(S[C@@H]3CN[C@H](C(=O)N(C)C)C3)[C@H](C)[C@H]12; assay: as §3; method in brief: as §2
[26] = system: CC1(C)S[C@@H]2[C@H](NC(=O)[C@H](N)c3ccccc3)C(=O)N2[C@H]1C(=O)O; assay: as §3; method in brief: as §2
[27] = system: CC(C)(O/N=C(\C(=O)N[C@@H]1C(=O)N2C(C(=O)[O-])=C(C[n+]3ccccc3)CS[C@H]12)c1csc(N)n1)C(=O)O; assay: as §3; method in brief: as §2
[28] = system: C[C@@H](O)[C@H]1C(=O)N2C(C(=O)O)=C(S[C@@H]3CN[C@H](C(=O)Nc4cccc(C(=O)O)c4)C3)[C@H](C)[C@H]12; assay: as §3; method in brief: as §2
[29] = system: CC1(C)[C@H](C(=O)O)N2C(=O)C[C@H]2S1(=O)=O; assay: as §3; method in brief: as §2
[30] = system: CO/N=C(\C(=O)N[C@@H]1C(=O)N2C(C(=O)O)=C(COC(C)=O)CS[C@H]12)c1csc(N)n1; assay: as §3; method in brief: as §2
[31] = system: CCN1CCN(C(=O)N[C@@H](C(=O)N[C@@H]2C(=O)N3[C@@H]2SC(C)(C)[C@@H]3C(=O)O)c2ccccc2)C(=O)C1=O; assay: as §3; method in brief: as §2
[32] = system: C[C@@H](O)[C@H]1C(=O)N2C(C(=O)O)=C(SCCNC=N)C[C@H]12; assay: as §3; method in brief: as §2
[33] = system: CO[C@@]1(NC(=O)C(C(=O)O)c2ccc(O)cc2)C(=O)N2C(C(=O)O)=C(CSc3nnnn3C)CO[C@@H]21; assay: as §3; method in brief: as §2
[34] = system: Cc1onc(-c2ccccc2Cl)c1C(=O)N[C@@H]1C(=O)N2[C@@H]1SC(C)(C)[C@@H]2C(=O)O; assay: as §3; method in brief: as §2
[35] = system: O=C(Cc1cccs1)N[C@@H]1C(=O)N2C(C(=O)[O-])=C(C[n+]3ccccc3)CS[C@H]12; assay: as §3; method in brief: as §2
[36] = system: CO[C@@]1(NC(=O)Cc2cccs2)C(=O)N2C(C(=O)O)=C(COC(N)=O)CS[C@@H]21; assay: as §3; method in brief: as §2
[37] = system: CO/N=C(\C(=O)N[C@@H]1C(=O)N2C(C(=O)[O-])=C(C[N+]3(C)CCCC3)CS[C@H]12)c1csc(N)n1; assay: as §3; method in brief: as §2
[38] = system: CC1(C)S[C@@H]2[C@H](NC(=O)Cc3ccccc3)C(=O)N2[C@H]1C(=O)O; assay: as §3; method in brief: as §2
[39] = system: CC1(C)S[C@@H]2[C@H](NC(=O)C(C(=O)O)c3ccccc3)C(=O)N2[C@H]1C(=O)O; assay: as §3; method in brief: as §2
[40] = system: CO/N=C(\C(=O)N[C@@H]1C(=O)N2C(C(=O)O)=C(COC(N)=O)CS[C@H]12)c1ccco1; assay: as §3; method in brief: as §2
[41] = system: C[C@]1(Cn2ccnn2)[C@H](C(=O)O)N2C(=O)C[C@H]2S1(=O)=O; assay: as §3; method in brief: as §2
[42] = system: CC1(C)S[C@@H]2[C@H](NC(=O)[C@H](NC(=O)N3CCNC3=O)c3ccccc3)C(=O)N2[C@H]1C(=O)O; assay: as §3; method in brief: as §2
[43] = system: O=C(O)[C@H]1/C(=C/CO)O[C@@H]2CC(=O)N21; assay: as §3; method in brief: as §2

Sequence of Metallo-b-lactamase (Pseudomonas aeruginosa), Q840P9 (Q840P9 whole entry): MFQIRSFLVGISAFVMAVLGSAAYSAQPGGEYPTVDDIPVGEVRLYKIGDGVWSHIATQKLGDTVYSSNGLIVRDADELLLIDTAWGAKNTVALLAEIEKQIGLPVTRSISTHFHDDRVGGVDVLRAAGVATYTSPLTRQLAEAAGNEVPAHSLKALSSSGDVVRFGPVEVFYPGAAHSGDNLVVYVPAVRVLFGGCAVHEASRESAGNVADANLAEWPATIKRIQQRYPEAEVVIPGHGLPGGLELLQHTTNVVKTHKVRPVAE

In the case of “Metallo-b-lactamase (Pseudomonas aeruginosa), Q840P9”, the Km [1] is reported as 58 µM, the kcat [1] is reported as 1500 s⁻¹ and the Km [2] is reported as 45 µM. The kcat [2] was 180 s⁻¹, the Km [3] was 38 µM and the kcat [3] was 42 s⁻¹. For the same substance, the Km [4] was 15 µM, the kcat [4] was 190 s⁻¹ and the Km [5] was 120 µM. For the same substance, the kcat [5] was 1.4 s⁻¹, the Km [6] was 28 µM and the kcat [6] was 8 s⁻¹. For the same substance, the Km [7] was 740 µM, the kcat [7] was 110 s⁻¹ and the Km [8] was 22 µM. For the same substance, the kcat [8] was 56 s⁻¹, the Km [9] was 26 µM and the kcat [9] was 140 s⁻¹. For the same substance, the Km [10] was 27 µM, the kcat [10] was 100 s⁻¹ and the Km [11] was 75 µM. The kcat [11] was 230 s⁻¹, the Km [12] was 860 µM and the kcat [12] was 2500 s⁻¹. The Km [13] was 250 µM, the kcat [13] was 180 s⁻¹ and the Km [14] was 68 µM. The kcat [14] was 10 s⁻¹, the Km [15] was 580 µM and the kcat [15] was 5.3 s⁻¹. It also gave a Km [16] of 17 µM, a kcat [16] of 430 s⁻¹ and a Km [17] of 84 µM. For the same substance, the kcat [17] was 1200 s⁻¹, the Km [18] was 29 µM and the kcat [18] was 16 s⁻¹. It also gave a Km [19] of 3500 µM, a kcat [19] of 68 s⁻¹ and a Km [20] of 2700 µM. The Km [21] was 66 µM, the kcat [21] was 78 s⁻¹ and the Km [22] was 940 µM. The kcat [22] was 2.3 s⁻¹, the kcat/Km [23] was 2.6e+07 M⁻¹ s⁻¹ and the kcat/Km [24] was 4e+06 M⁻¹ s⁻¹. It also gave a kcat/Km [25] of 1.1e+06 M⁻¹ s⁻¹, a kcat/Km [26] of 1.3e+07 M⁻¹ s⁻¹ and a kcat/Km [27] of 12000 M⁻¹ s⁻¹. It also gave a kcat/Km [28] of 290000 M⁻¹ s⁻¹, a kcat/Km [29] of 150000 M⁻¹ s⁻¹ and a kcat/Km [30] of 2.6e+06 M⁻¹ s⁻¹. For the same substance, the kcat/Km [31] was 5.4e+06 M⁻¹ s⁻¹, the kcat/Km [32] was 3.7e+06 M⁻¹ s⁻¹ and the kcat/Km [33] was 3.1e+06 M⁻¹ s⁻¹. The kcat/Km [34] was 2.9e+06 M⁻¹ s⁻¹, the kcat/Km [35] was 720000 M⁻¹ s⁻¹ and the kcat/Km [36] was 150000 M⁻¹ s⁻¹. For the same substance, the kcat/Km [37] was 9100 M⁻¹ s⁻¹, the kcat/Km [38] was 2.5e+07 M⁻¹ s⁻¹ and the kcat/Km [39] was 1.4e+07 M⁻¹ s⁻¹. The kcat/Km [40] was 550000 M⁻¹ s⁻¹, the kcat/Km [41] was 19000 M⁻¹ s⁻¹ and the kcat/Km [42] was 1.2e+06 M⁻¹ s⁻¹. It also gave a kcat/Km [43] of 2500 M⁻¹ s⁻¹.
